What is called AUC(0-t) is exposure summed from dosing to a finite time, without extrapolation to infinity. Read a low AUC(0-t) as less exposure. By half-life is commonly meant the time in which the quantity being followed falls by half. A higher half-life goes with slow decline. The Cmax is the maximum level reached in the sampled fluid or tissue.

The text below walks through data of ChEMBL document CHEMBL5038583, “Highly Potent and Selective Butyrylcholinesterase Inhibitors for Cognitive Improvement and Neuroprotection” (J Med Chem, 2021).

Molecules are shown by their SMILES. Active and inactive are the calls of the source. The calls are words filed in the database; no cut-off is given here.

A short description of data set [1]: AUC (0 to t) in overnight fasted Sprague-Dawley rat at 10 mg/kg, po measured upto 1440 mins by LC/MS/MS analysis. On the set-up: route oral, dose 10 mg/kg, time <=1440. The following applies: in vivo. The data set is classed as ADME, organism-based. Put shortly: (§1)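 Male SD rats (180−220 g), n = 8 per route, fasted overnight with water available. Single 10 mg/kg dose p.o. or i.v. in DMSO/PEG400/saline (10:80:10). Retro-orbital blood taken into heparinized tubes at 1–1440 min. Plasma precipitated with methanol containing theophylline internal standard, then LC/MS/MS against a blank-plasma standard curve. Parameters from noncompartmental extravascular analysis; mean ± SD.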

A short description of data set [2]: Half life in overnight fasted Sprague-Dawley rat at 10 mg/kg, po measured upto 1440 mins by LC/MS/MS analysis. It is filed as ADME, organism-based. The conditions noted are these: in vivo. The method in brief: as §1
Data set [3] can be described thus: Cmax in overnight fasted Sprague-Dawley rat at 10 mg/kg, po measured upto 1440 mins by LC/MS/MS analysis. The data set is classed as ADME, organism-based. More on the design: route oral, dose 10 mg/kg, time <=1440. The following applies: in vivo. The method in brief:
as §1

Data set [4] in a line: Hepatotoxicity in ICR mouse assessed as morphological changes in liver at 1 g/kg, ig administered daily for 14 days analysed after 22 hrs post-administration by hematoxylin and eosin staining based analysis. It is filed as toxicity, tissue-based. The following applies: in vivo, po, 1000 mg/kg, 336 h, time 14 day. The method in brief:
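Liver from male mice taken 22 h after compound or vehicle; hematoxylin−eosin staining, viewed at ×100.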

Data set [5] can be described thus: Metabolic stability in human liver microsomes assessed as intrinsic clearance at 1 uM measured upto 45 mins in presence of NADPH by LC/MS/MS analysis. It is filed as ADME, Microsome. The conditions noted are these: read-out: CLH. Put shortly:
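Human liver microsomes 0.5 mg/mL, compound 1 μM final, NADPH 2 mM, at 37 °C. Reactions stopped at 0, 5, 15, 30 and 45 min with acetonitrile containing imipramine internal standard. LC/MS/MS quantitation relative to 0 min; initial rates used for t1/2 and intrinsic clearance; ketanserin as assay control. Mean of two independent experiments.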

The test system of data set [6] is Mus musculus. Kind of data set: Anti-alzheimer activity in amyloid beta(1 to 42)-induced ICR mouse model of cognitive impairment assessed as simplification of trajectories at 15 mg/kg, ig administered at days 2 to 14 by Morris water maze test. The data set is classed as functional, organism-based. Put shortly: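 ICR mice, n = 8 per group. Aggregated Aβ1-42 (5 mM DMSO stock incubated 24 h at 37 °C in saline at 2 mg/mL) given 10 μg per mouse icv on day 1; saline icv for sham. Compound 15 mg/kg intragastric on days 2−14; donepezil reference. Morris water maze training days 9−13, probe trial day 14; tracks recorded; mean ± SD.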

`Nc1nonc1-c1nc2ccccc2n1CC(=O)Nc1cnc2ccccc2c1` showed an exposure AUC(0-t) at 24 h in data set [1] of 628 ng·h/mL. In data set [2], this molecule gave a half-life of 5.47 h. This molecule also displayed a Cmax in data set [3] of 44.7 ng/mL. Besides, the Activity result in data set [4] is “Non-Toxic”. The CLint scaled at 1 µM in data set [5] came to 10.9 mL/min/kg. In data set [6], the outcome was Active.
